What was measured:
[1] = test system: KM12; experiment: Cytotoxicity against human KM12 cells assessed as cell growth at 10^-5 M after 48 hrs by SRB assay; assay type: functional; settings: KM12, 48 h, read-out: Activity
How it was run: (§1)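 NCI 60 single-dose screen at 10^-5 M. Cells in RPMI 1640 with 5% FBS and 2 mM L-glutamine, preincubated 24 h at 37 °C/5% CO2. Drug from DMSO stock, then 48 h exposure. TCA fixation, SRB staining, absorbance at 515 nm. Result given as percent growth of treated cells relative to untreated control.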

[2] = test system: T47D; experiment: Cytotoxicity against human T47D cells assessed as cell growth at 10^-5 M after 48 hrs by SRB assay; assay type: functional; settings: read-out: Activity
How it was run: (§2)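 NCI primary single-dose screen at 10^-5 M. Cells grown in RPMI 1640 with 5% FBS and 2 mM L-glutamine, given 24 h before drug addition, then 48 h exposure at 37 °C, 5% CO2. Cells TCA-fixed, stained with SRB, read at 515 nm. Reported as percent growth of treated cells relative to untreated controls.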

[3] = test system: LOX IMVI; experiment: Cytotoxicity against human LOXIMVI cells assessed as cell growth at 10^-5 M after 48 hrs by SRB assay; assay type: functional; settings: read-out: Activity; how it was run: as §1
[4] = test system: NCI-H322M; experiment: Cytotoxicity against human NCI-H322M cells assessed as cell growth at 10^-5 M after 48 hrs by SRB assay; assay type: functional; settings: read-out: Activity
How it was run: (§3)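 NCI 60-panel single-dose primary screen at 10^-5 M. Cells are grown in RPMI 1640 with 5% FBS and 2 mM L-glutamine and preincubated 24 h at 37 °C. Drug exposure is 48 h. Cells are TCA-fixed, stained with SRB and absorbance is read at 515 nm. Results are reported as percent growth of treated cells versus untreated controls, corrected using time-zero plates.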

[5] = test system: CAKI-1; experiment: Cytotoxicity against human Caki1 cells assessed as cell growth at 10^-5 M after 48 hrs by SRB assay; assay type: functional; settings: CAKI-1, 48 h, read-out: Activity; how it was run: as §1
[6] = test system: MDA-MB-231; experiment: Cytotoxicity against human MDA-MB-231 cells assessed as cell growth at 10^-5 M after 48 hrs by SRB assay; assay type: functional; settings: MDA-MB-231, 48 h, read-out: Activity; how it was run: as §1
[7] = test system: TK-10; experiment: Cytotoxicity against human TK10 cells assessed as cell growth at 10^-5 M after 48 hrs by SRB assay; assay type: functional; settings: TK-10, 48 h, read-out: Activity; how it was run: as §2
[8] = test system: SK-MEL-5; experiment: Cytotoxicity against human SK-MEL-5 cells assessed as cell growth at 10^-5 M after 48 hrs by SRB assay; assay type: functional; settings: SK-MEL-5, 48 h, read-out: Activity; how it was run: as §3
[9] = test system: SK-MEL-2; experiment: Cytotoxicity against human SK-MEL-2 cells assessed as cell growth at 10^-5 M after 48 hrs by SRB assay; assay type: functional; settings: SK-MEL-2, 48 h, read-out: Activity; how it was run: as §3
[10] = test system: 786-0; experiment: Cytotoxicity against human 786-0 cells assessed as cell growth at 10^-5 M after 48 hrs by SRB assay; assay type: functional; settings: 786-0, 48 h, read-out: Activity; how it was run: as §1
[11] = test system: SK-OV-3; experiment: Cytotoxicity against human SKOV3 cells assessed as cell growth at 10^-5 M after 48 hrs by SRB assay; assay type: functional; settings: SK-OV-3, 48 h, read-out: Activity; how it was run: as §3
[12] = test system: SF-268; experiment: Cytotoxicity against human SF268 cells assessed as cell growth at 10^-5 M after 48 hrs by SRB assay; assay type: functional; settings: SF-268, 48 h, read-out: Activity; how it was run: as §3
[13] = test system: SNB-19; experiment: Cytotoxicity against human SNB19 cells assessed as cell growth at 10^-5 M after 48 hrs by SRB assay; assay type: functional; settings: SNB-19, 48 h, read-out: Activity; how it was run: as §3
[14] = test system: OVCAR-3; experiment: Cytotoxicity against human OVCAR3 cells assessed as cell growth at 10^-5 M after 48 hrs by SRB assay; assay type: functional; settings: OVCAR-3, 48 h, read-out: Activity; how it was run: as §3
[15] = test system: HT-29; experiment: Cytotoxicity against human HT-29 cells assessed as cell growth at 10^-5 M after 48 hrs by SRB assay; assay type: functional; settings: HT-29, 48 h, read-out: Activity; how it was run: as §1
[16] = Cytotoxicity against human EKVX cells assessed as cell growth at 10^-5 M after 48 hrs by SRB assay; assay type: functional; settings: read-out: Activity; how it was run: as §1
[17] = test system: UACC-62; experiment: Cytotoxicity against human UACC62 cells assessed as cell growth at 10^-5 M after 48 hrs by SRB assay; assay type: functional; settings: UACC-62, 48 h, read-out: Activity; how it was run: as §2
[18] = test system: HL-60(TB); experiment: Cytotoxicity against human HL-60(TB) cells assessed as cell growth at 10^-5 M after 48 hrs by SRB assay; assay type: functional; settings: HL-60, 48 h, read-out: Activity
How it was run: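 NCI 60-panel single-dose screen. Cells were grown in RPMI 1640 with 5% FBS and 2 mM L-glutamine, preincubated 24 h, then exposed to compound at 10^-5 M (from DMSO stock) for 48 h at 37 °C, 5% CO2. Settled suspension cells were TCA-fixed and SRB-stained, with absorbance read at 515 nm. The value is percent growth of treated versus untreated control cells.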

[19] = test system: A549; experiment: Cytotoxicity against human A549 cells assessed as cell growth at 10^-5 M after 48 hrs by SRB assay; assay type: functional; settings: A549, 48 h, read-out: Activity; how it was run: as §1
[20] = test system: HOP-92; experiment: Cytotoxicity against human HOP92 cells assessed as cell growth at 10^-5 M after 48 hrs by SRB assay; assay type: functional; settings: HOP-92, 48 h, read-out: Activity; how it was run: as §1
[21] = molecular target: Epidermal growth factor receptor (Homo sapiens, UniProt P00533); settings: at 10 µM;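 further: EGFR tyrosine kinase activity on a poly(Glu,Tyr) substrate, read out by Kinase-Glo Plus luminescence after a 40 min reaction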
Epidermal growth factor receptor, sequence (P00533 whole entry): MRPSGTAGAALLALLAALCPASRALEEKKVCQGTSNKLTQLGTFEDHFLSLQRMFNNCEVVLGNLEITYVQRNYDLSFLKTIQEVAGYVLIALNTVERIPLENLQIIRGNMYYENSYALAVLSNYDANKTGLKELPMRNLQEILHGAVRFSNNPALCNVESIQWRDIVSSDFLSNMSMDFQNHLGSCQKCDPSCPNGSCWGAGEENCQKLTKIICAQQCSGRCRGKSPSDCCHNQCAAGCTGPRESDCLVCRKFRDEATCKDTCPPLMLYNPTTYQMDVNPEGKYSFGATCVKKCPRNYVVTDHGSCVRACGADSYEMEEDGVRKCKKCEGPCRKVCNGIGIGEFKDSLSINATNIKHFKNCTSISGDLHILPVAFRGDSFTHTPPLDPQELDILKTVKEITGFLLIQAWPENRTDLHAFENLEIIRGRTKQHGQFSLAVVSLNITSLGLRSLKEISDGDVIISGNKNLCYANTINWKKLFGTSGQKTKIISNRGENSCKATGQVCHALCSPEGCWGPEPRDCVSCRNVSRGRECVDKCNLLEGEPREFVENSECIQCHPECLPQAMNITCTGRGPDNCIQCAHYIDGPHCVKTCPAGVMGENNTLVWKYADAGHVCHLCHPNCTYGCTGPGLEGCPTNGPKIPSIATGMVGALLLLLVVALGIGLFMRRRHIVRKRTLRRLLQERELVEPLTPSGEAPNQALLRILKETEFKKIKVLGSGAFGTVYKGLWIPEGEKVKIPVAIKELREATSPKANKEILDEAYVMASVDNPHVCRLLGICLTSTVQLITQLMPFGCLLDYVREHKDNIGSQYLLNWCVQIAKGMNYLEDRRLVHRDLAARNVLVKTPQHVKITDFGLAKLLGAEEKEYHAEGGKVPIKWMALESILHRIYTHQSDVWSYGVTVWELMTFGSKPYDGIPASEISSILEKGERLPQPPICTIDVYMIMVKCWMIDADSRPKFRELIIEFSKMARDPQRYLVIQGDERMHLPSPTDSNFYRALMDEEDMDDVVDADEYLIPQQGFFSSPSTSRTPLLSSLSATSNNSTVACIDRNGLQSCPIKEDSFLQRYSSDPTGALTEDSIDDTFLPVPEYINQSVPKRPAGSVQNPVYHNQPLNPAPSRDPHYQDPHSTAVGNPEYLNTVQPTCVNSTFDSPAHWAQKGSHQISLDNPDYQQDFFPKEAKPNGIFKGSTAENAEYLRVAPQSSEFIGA

[22] = test system: BT-549; experiment: Cytotoxicity against human BT549 cells assessed as cell growth at 10^-5 M after 48 hrs by SRB assay; assay type: functional; settings: BT-549, 48 h, read-out: Activity; how it was run: as §1
[23] = test system: OVCAR-5; experiment: Cytotoxicity against human OVCAR5 cells assessed as cell growth at 10^-5 M after 48 hrs by SRB assay; assay type: functional; settings: OVCAR-5, 48 h, read-out: Activity; how it was run: as §3
[24] = test system: COLO 205; experiment: Cytotoxicity against human COLO205 cells assessed as cell growth at 10^-5 M after 48 hrs by SRB assay; assay type: functional; settings: COLO 205, 48 h, read-out: Activity; how it was run: as §1
[25] = test system: UACC-257; experiment: Cytotoxicity against human UACC257 cells assessed as cell growth at 10^-5 M after 48 hrs by SRB assay; assay type: functional; settings: UACC-257, 48 h, read-out: Activity; how it was run: as §2
[26] = test system: K562; experiment: Cytotoxicity against human K562 cells assessed as cell growth at 10^-5 M after 48 hrs by SRB assay; assay type: functional; settings: K562, 48 h, read-out: Activity; how it was run: as §1
[27] = test system: SK-MEL-28; experiment: Cytotoxicity against human SK-MEL-28 cells assessed as cell growth at 10^-5 M after 48 hrs by SRB assay; assay type: functional; settings: SK-MEL-28, 48 h, read-out: Activity; how it was run: as §3
[28] = test system: NCI-H522; experiment: Cytotoxicity against human NCI-H522 cells assessed as cell growth at 10^-5 M after 48 hrs by SRB assay; assay type: functional; settings: NCI-H522, 48 h, read-out: Activity; how it was run: as §3

Row | SMILES | growth at 10 µM [1] [%] | growth at 10 µM [2] [%] | growth at 10 µM [3] [%] | growth at 10 µM [4] [%] | growth at 10 µM [5] [%] | growth at 10 µM [6] [%] | growth at 10 µM [7] [%] | growth at 10 µM [8] [%] | growth at 10 µM [10] [%] | growth at 10 µM [11] [%] | growth at 10 µM [12] [%] | growth at 10 µM [13] [%] | growth at 10 µM [14] [%] | growth at 10 µM [15] [%] | growth at 10 µM [16] [%] | growth at 10 µM [17] [%] | growth at 10 µM [18] [%] | growth at 10 µM [19] [%] | inhibition [21] [%] | growth at 10 µM [22] [%] | further results
1 | NC(=O)Nc1ccc2ncnc(Nc3ccc(Cl)cc3)c2c1 | 98.5 | 61.6 | 95.5 | 18 | 40.1 | 89.3 | 26.5 | 89.2 | 85.9 | 30.2 | 79.7 | 78.6 | 74.2 | 91.6 | 22.4 | 87.9 | 99.9 | 72.5 | 100 | 92.4 | growth at 10 µM [9]: 127%; growth at 10 µM [20]: 74.2%; growth at 10 µM [23]: 83.6%; growth at 10 µM [24]: 101%; growth at 10 µM [25]: 100%; growth at 10 µM [26]: 71.4%; growth at 10 µM [27]: 106%; growth at 10 µM [28]: 66.2%
2 | CCOC(=O)/C(C#N)=C\Nc1ccc2ncnc(Nc3ccc(Cl)cc3)c2c1 | 74 | 72.7 | 87.5 | 22.6 | 32.6 | 93.1 | 51.3 | 72 | 83.1 | 85 | 76.1 | 88 | 50.2 | 86.3 | 20.6 | 103 | 76.2 | 66.1 | 100 | 76.1 | growth at 10 µM [9]: 105%; growth at 10 µM [23]: 92.8%; growth at 10 µM [24]: 102%; growth at 10 µM [25]: 108%; growth at 10 µM [26]: 61.4%; growth at 10 µM [27]: 105%; growth at 10 µM [28]: 79.8%
3 | NC(=O)Nc1ccc2ncnc(Nc3cccc(O)c3)c2c1 | 96.1 | 76.6 | 101 | 83.5 | 84.8 | 104 | 103 | 101 | 92.6 | 87.5 | 85.4 | 93.1 | 82.8 | 106 | 82.6 | 105 | 105 | 93.5 | 100 | 108 | growth at 10 µM [20]: 78%; growth at 10 µM [23]: 98.1%; growth at 10 µM [24]: 94.7%; growth at 10 µM [25]: 99.8%; growth at 10 µM [26]: 103%; growth at 10 µM [27]: 114%; growth at 10 µM [28]: 102%
4 | CCOC(=O)/C(C#N)=C\Nc1ccc2ncnc(Nc3ccccc3Cl)c2c1 | 88.5 | 77.6 | 93 | 47 | 45 | 86.9 | 53 | 88.3 | 91.3 | 107 | 106 | 94.5 | 95.3 | 100 | 39 | 107 | 95.3 | 82.4 | 94 | 112 | growth at 10 µM [9]: 106%; growth at 10 µM [20]: 70.4%; growth at 10 µM [23]: 90.1%; growth at 10 µM [24]: 110%; growth at 10 µM [25]: 120%; growth at 10 µM [26]: 88.6%; growth at 10 µM [27]: 119%; growth at 10 µM [28]: 107%
5 | CCOC(=O)/C(C#N)=C\Nc1ccc2ncnc(Nc3ccc(Cl)cc3Cl)c2c1 | 79.1 | 58.6 | 87.5 | 75.7 | 39 | 85.2 | 44.2 | 78.3 | 82.6 | 97 | 73 | 86.4 | 67.6 | 79.4 | 41.7 | 90 | 108 | 72.1 | 92 | 89.6 | growth at 10 µM [9]: 110%; growth at 10 µM [20]: 56.5%; growth at 10 µM [23]: 82.2%; growth at 10 µM [24]: 108%; growth at 10 µM [25]: 97.2%; growth at 10 µM [26]: 59.7%; growth at 10 µM [27]: 109%; growth at 10 µM [28]: 95.8%
6 | C#Cc1cccc(Nc2ncnc3ccc(N/C=C(\C#N)C(=O)OCC)cc23)c1 | 98.1 | 73.4 | 103 | 52.3 | 56.1 | 97.2 | 65.5 | 89.4 | 91.7 | 97 | 94.4 | 85.1 | 78.7 | 98 | 31.9 | 104 | 97.5 | 85.1 | 95 | 99.6 | growth at 10 µM [9]: 123%; growth at 10 µM [20]: 90.3%; growth at 10 µM [23]: 89.5%; growth at 10 µM [24]: 104%; growth at 10 µM [25]: 99.8%; growth at 10 µM [26]: 96.4%; growth at 10 µM [27]: 103%; growth at 10 µM [28]: 86.3%
